The results in this text go back to the EternaBench riboswitch data.

In series [1] the test system is MS2 coat protein. Briefly: apparent Kd, MS2 coat protein; higher = weaker binding; RNA-MaP array. The settings on record: designed as: OFF switch for flavin mononucleotide. In short, it runs like this: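 Binding of fluorescently labeled MS2 coat protein, at 1.5 nM to 3 μM and room temperature, was measured with or without input ligand on designed RNAs transcribed on an Illumina sequencing chip from sequenced DNA templates. Apparent Kd was defined as the median of per-cluster binding-curve fits. No design measured on fewer than 10 clusters was kept.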

Series [2] has as its system MS2 coat protein. Briefly: apparent Kd, MS2 coat protein; higher = weaker binding; RNA-MaP array; FMN 200 µM where present. The procedure, abridged:
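Designs were transcribed by stalled E. coli RNA polymerase on Illumina sequencing-chip clusters. They were titrated with SNAP-549-labelled MS2 coat protein from 0.7 or 1.5 nM, doubling to 3 µM, in 100 mM Tris-HCl pH 7.5, 80 mM KCl, 4 mM MgCl2, BSA, DTT, yeast tRNA and Tween-20, without and then with constant ligand. The apparent Kd is the median of filtered per-cluster fits after normalisation of green signal to red-channel RNA signal and control-cluster median Fmax.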

[3] abbreviates: designed as: OFF switch for flavin mononucleotide, no ligand.
[4] abbreviates: ligand present: flavin mononucleotide, designed as: OFF switch for flavin mononucleotide.
Where [5] appears, read: designed as: ON switch for flavin mononucleotide, no ligand.
Where [6] appears, read: ligand present: flavin mononucleotide, designed as: ON switch for flavin mononucleotide.

As to “AGUCACUUCUAGAAGGCGCGGACUUACUAGCGGCGAGGAUAUAGUAGGAACAUGAGGAUCACCCAUGUCUAUUGGGUACGGCCC”, the “apparent Kd” value in series [1] (no ligand) turned out to be 14.2 nM; in series [1] (ligand present: flavin mononucleotide), 14.9 nM.

On to “UAUUAGUAAGGAUAUGAGACGUAGGACUUCGGUCCUACGUCUCAGAAGGUACAUGAGGAUCACCCAUGUUUAUU”, for which the “apparent Kd” value in series [2] (setting [3]) came to 17.1 nM; in series [2] (setting [4]), 26.1 nM.

As to “UUUAUUUCGGCAGGAUAUACAUGUAUAUAUAUUUCUUUAUAUCUUAUUACAUGAGGAUCACCCAUGUAGAAGGGCCUUCUUCUC”, the “apparent Kd” value was 55.1 nM in series [2] (setting [3]) and 49.2 nM in series [2] (setting [4]).

For “GGAUAGUGUCGUUAUCCGUAGCGAACAUGAGGAUCACCCAUGUAGGAUAUGUUAUUAAACUAAUAACAGAAGGGCGUUAGUCUC”, the “apparent Kd” value is 37.1 nM in series [2] (setting [3]) and 42.8 nM in series [2] (setting [4]).

Turning to “GCGCGCGCAGGAUAUACAAUUGUGUGUGGAAACGCGCGCGUACAUGAGGAUCACCCAUGUAGAAGGGUGUGUGU”, the “apparent Kd” value in series [2] (setting [3]) amounted to 445 nM; in series [2] (setting [4]), 198 nM.

In the case of “UUCGGCGCAGGAUAUGCAGUUCUGUGUUGAAUCGGCGCGGGACAUGAGGAUCACCCAUGUAGAAGGGUGUUGGG”, the “apparent Kd” value in series [2] (setting [3]) was determined as 374 nM; in series [2] (setting [4]), 239 nM.

With “GCUGCAUAGGCAGGAUAUGCAAAAGCAGAUGCAAAGCAUCUGCAAAAUACAUGAGGAUCACCCAUGUAGAAGGGCCUGUGCAGU”, the “apparent Kd” value in series [2] (setting [3]) came out at 23.1 nM; in series [2] (setting [4]) it was 20.6 nM.

Turning to “ACGAAGAAACAGAAGGGUAAAUUAGUUAAUUAUUAUUUGGUUAUGCACUACAGGAUAUGUAUAACAUGAGGAUCACCCAUGUAC”, the “apparent Kd” value came to 87.2 nM in series [2] (setting [5]) and 53.5 nM in series [2] (setting [6]).

In the case of “CCAUGCGGAUGAGGAUAUUCAUCCAUGAGGAUAGAAGAAGGCAUACAUGAGGAUCACCCAUGUAUACGCAUGAGGAUCCCUUAC”, the “apparent Kd” value is 27.3 nM in series [2] (setting [3]) and 22.3 nM in series [2] (setting [4]).

Regarding “AACCUACAUGAGGAUCACCCAUGUAAGGAUAUGGCAUGAUUUGCGUCAGCCCGUUAAGUUAGAAGGUGCGUCGG”, the “apparent Kd” value in series [2] (setting [3]) is 14.8 nM; in series [2] (setting [4]), 16 nM.

For the sequence “GGUGUAUAUGAGAAGGCGAUCAUGAAACAUGAUCGAGGAUAUCAUGUAAACAUGAGGAUCACCCAUGUAUGGGAAUAAUGCACC”, the “apparent Kd” value in series [2] (setting [5]) is 120 nM; in series [2] (setting [6]), 13.6 nM.

With “AUAUUUGAUGAGGAUAUCGUUGUGGGUAUAUAGCGAGAAGGCAUUACAUGAGGAUCACCCAUGUAGUGUGGGUU”, the figures for the “apparent Kd” value in series [2] (setting [3]) and in series [2] (setting [4]) were 25.9 nM and 37 nM, respectively.

“UUUUUACAUGAGGAUCACCCAUGUCAGGAUAUGCUUAUAUUUUAUUAUUUUAUUUUUUGCAGAAGGGACUAUUA”: the “apparent Kd” value in series [2] (setting [3]) was 91.8 nM; in series [2] (setting [4]) it was 68 nM.

Take “GGCUACAUCGGAGGAUAUCAUGUAAAUACAUGAGGAUCACCCAUGUCGAUGGAGACAUCGGAGAUUGAGAAGGCCGAUGUACCG”: the “apparent Kd” value in series [2] (setting [5]) worked out at 182 nM; in series [2] (setting [6]) it was 8.49 nM.

Regarding “GGAUAGGACAGAGGAUAUACGUGCUAGAGAUACUAGCAAAAUUUCCUCACAUGAGGAUCACCCAUGUAGAAGGCUAUCCUAUCG”, the “apparent Kd” value was determined as 6.34 nM in series [2] (setting [3]) and 31.9 nM in series [2] (setting [4]).

On to “GCCAUCGCAUGAGGAUAUGGUCACGUUUCGUGACCAGAAGGCAUGUCAAUAGACAUGAGGAUCACCCAUGUAGUUAAGAUGGCA”, for which the “apparent Kd” value is 680 nM in series [2] (setting [5]) and 59.8 nM in series [2] (setting [6]).

For “AAGUAGUGAGGAUAUACAUGGAUAUACAUUCAUGUGGACCUACAUGAGGAUCACCCAUGUAGAAGGCACUAAUA”, the “apparent Kd” value in series [2] (setting [3]) was 33.8 nM; in series [2] (setting [4]) it was 28.6 nM.

“UUAUUAUAUGUAGGAUAUGCAUAUUAUUAUUAUGCAGAAGGACAUGAGGAUCACCCAUGUAUAUUAUUAUUAUAUAUUGUAUAU”: the figures for the “apparent Kd” value in series [2] (setting [3]) and in series [2] (setting [4]) were 27.8 nM and 43.2 nM, respectively.

With “AUAGCCGGGAGGUAAACUCGUGCGGCAGAAGGGUGAUACUGGACAUGAGGAUCACCCAUGUGCACACAGGAUAUGCCCGCGAGC”, the results for the “apparent Kd” value in series [2] (setting [5]) and in series [2] (setting [6]) were 159 nM and 33.3 nM, respectively.

On to “GGUUCACGAGGAUAUCGAUUUUAGUACAUGAGGAUCACCCAUGUUGUCCAGGUUUCGAUUCGAGAAGGCGUGAACC”, for which the figures for the “apparent Kd” value in series [2] (setting [3]) and in series [2] (setting [4]) were 22.8 nM and 22.5 nM, respectively.

In the case of “AAAAUCAAGUCAGGAUAUCGUGCGGUUGGUCGUUACAUGAGGAUCACCCAUGUCUUCCGGUAGCUCGAGAAGGGACGUGAGCCC”, the “apparent Kd” value in series [2] (setting [5]) was 18.6 nM; in series [2] (setting [6]), 8.33 nM.

In the case of “AUUUAAUUUAAUAAGAUCACAUGAGGAUCACCCAUGUAUAUAUAGGAUAUCAGCUCGUGUAGAGCUGAGAAGGAUAUAUACAUG”, the “apparent Kd” value was 55 nM in series [2] (setting [3]) and 55.2 nM in series [2] (setting [4]).

As for “AAUUUACAGCUAGGAUAUACAUGAGGAUCACCCAUGUAAUGAUAGGAUCUUAUGAUCGUAUCAGUGUAGAAGGAGCAAAUAAGA”, the entries for the “apparent Kd” value in series [2] (setting [3]) and in series [2] (setting [4]) were 9.39 nM and 8.81 nM, respectively.

The term apparent Kd denotes the concentration giving half-maximal binding under the conditions of the assay.
